TWEAK-Fn14 inh: inhibitors of TWEAK-Fn14 signaling, primary screen, luciferase reporter cells, uHTS | TWEAK-stimulated Fn14 reporter cells, luciferase luminescence, 8 h | inhibition, % at 10 µM | actives 2% (n = 360,000) | AID 1159606, 2016; in the data active = inhibition above about 50%
CaV13 FRET inh: Primary screen for inhibitors of IQ motif and Ca2+-dependent inactivation inhibitor domain binding in CACNA1D, Förster resonance energy transfer in living cells, … | inhibition, % at 12.3 µM | AID 743397 | actives 0.098% (n = 340,000) | HEK cells, CFP/YFP FRET ICDI-IQ, plate reader, 10 min; percent FRET-ratio fall versus neutral wells;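 active = mean replicate inhibition of at least 30% and at least 1% of replicates passing that level; inconclusive = only one of the two criteria is met; inactive = neither criterion is met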;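 note: 0% = median of the neutral control wells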
LGR2 inh: inhibitors of bursicon-induced LGR2 CRE-luciferase signal, primary screen, cell-based, HEK293, CRE-luciferase reporter, bursicon stimulation. Drosophila bursicon receptor LGR2 (rickets). bursicon-stimulated, 4 h. inhibition, % at 9.99 µM. actives 0.35% (n = 380,000). AID 720647, 2013;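 active = drop in luminescence signal, shown as inhibition above about 50% in the replicate tests, limit read from the data, passing the limit was not always enough; inconclusive = probably only some replicates passing the limit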;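 note: agonist challenge used bursicon conditioned medium at about half maximal strength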
XiGFP reactiv: activators of inactive X chromosome reactivation, primary screen, imaging, XiGFP fibroblasts, GFP high-content imaging, set 2; AID 743238, 2013; XiGFP mouse fibroblasts, % GFP-positive cells imaging, 3 d; cells co-treated with 5-aza-dC sensitizer; scaled so ellipticine positive control = 100%; actives 0.055% (n = 360,000); activation, % at 7.58 µM;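 active = mean normalized replicate activation at least 10% and every replicate at or above 10%; inconclusive = only one of the two criteria met; inactive = mean below 10% and not all replicates reach 10%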;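 note: 0% = median of on-plate neutral control wells and 100% = ellipticine 6 µM median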
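Assay system – SV40-immortalized XiGFP fibroblast cells, line 68-5-11 · Buffer or medium – DMEM supplemented with 5-aza-dC as sensitizing agent · Dosing – one concentration, pinned · Benchmarks – positive control ellipticine, 6 µM final · Times – 3 days compound exposure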
TROY NFkB inh: inhibitors of TROY-driven NF-kB signaling, primary screen, Q293 LMP1-TROYcd cells, NF-kB luciferase, uHTS | Q293 LMP1-TROYcd NF-kB luciferase reporter, 4 h | inhibition, % at 10 µM | actives 0.98% (n = 360,000);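 active = compounds whose plate-normalised and pattern-corrected inhibition of the luciferase reporter signal at the single screening dose is 50% or more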
Active calls of the source: *; ? = inconclusive; · = no result given. Most compounds without a hit are left out; they make up all but 2% or so of the library.

SMILES | TWEAK-Fn14 inh | CaV13 FRET inh | LGR2 inh | XiGFP reactiv | TROY NFkB inh
Cc1cc(C(=O)Cn2nc(C(=O)O)c3ccccc3c2=O)c(C)n1C1CC1 | 13 | 1 | -42 | 0 | -7
O=C(Nc1ccc2c(c1)OCCO2)c1[nH]c(C(F)(F)F)nc1-c1ccccc1 | 90* | -5 | 8 | 0 | 81*
CC(=O)Nc1ccc2c(c1)C(=O)N(C)[C@@H]1CC[C@@H](CC(=O)NCCCN3CCOCC3)O[C@@H]1CO2 | · | · | 6 | 0 | ·
CN(C)/C=C/C(=O)c1ccc(C(F)(F)F)cc1F | -32 | -1 | -19 | 0 | -11
Cc1ccc(C(=O)Nc2sc3c(c2C(=O)O)CCCC3)o1 | 31 | · | -32 | 0 | -34
COc1ccc(NC(=O)c2sc3ncnc(N4CCN(c5ccccn5)CC4)c3c2C)cc1Cl | 76* | -6 | 26 | 0 | 22
Fc1ccc(-c2cnn3c(-c4ccncc4)ccnc23)cc1 | 61* | 2 | -56 | 0 | -8
Cc1ccnc(NC(=O)/C=C/c2ccccc2[N+](=O)[O-])c1 | · | -18 | -14 | 0 | ·
CCCOC(=O)c1cccc(Nc2nc(-c3cccnc3)nc3ccccc23)c1 | 57* | -3 | 5 | 0 | 24
Cc1cc(N)n2ncc(-c3ccccc3)c2n1 | -9 | · | · | · | -45
O=C(O)c1cc(/C=C/c2ccc(N3CCOCC3)cc2)nc2ccccc12 | 40 | -4 | 69* | 0 | 9
CCS(=O)(=O)N1CC2(CN(C)[C@@H](CO)c3c2c2ccc(OC)cc2n3C)C1 | · | · | 8 | 0 | ·
CCOc1ccc(/C=N/NC(=O)c2nnn(-c3nonc3N)c2-c2ccc(OCC)cc2)cc1 | -13 | -3 | -1 | 0 | 7
CC=Cc1ccc2n(c1=O)C[C@@H]1[C@@H](CO)[C@H](C(=O)N[C@@H](C)c3ccccc3)N(C)[C@H]21 (mixture of isomers) | · | · | -7 | 0 | ·
COC(=O)c1ccccc1-n1c(CCC(=O)O)ccc1-c1ccc(F)cc1 | 5 | -4 | 2 | 0 | -17
O=C(c1ccco1)N1CCN(S(=O)(=O)c2c(Cl)cccc2Cl)CC1 | 92* | -5 | 12 | 0 | -11
CC(=O)Nc1ccc(Nc2cc(C)nc3c(-c4ccccc4)cnn23)cc1 | 68* | -5 | -24 | 0 | 15
Cc1cccc(/C(N)=N/OC(=O)c2ccc(Cl)cc2Cl)c1 | 79* | -3 | ? | 0 | 63*
C=C(C)CN=C1SC(C(=O)Nc2sc3c(c2C(=O)OC)CCC3)C(N)=C1C(N)=O (configuration not stated) | 57* | -3 | 5 | 0 | 5
Fc1ccc2nc(Nc3nc4cc5c(cc4s3)OCCO5)sc2c1 | 45 | -15 | -52 | 0 | 62*
O=C(NCC(c1ccco1)N1CCN(c2ccc(F)cc2)CC1)c1ccc2c(c1)OCO2 (configuration not stated) | 0 | -1 | 14 | 0 | -10
Cc1ccc(C(=O)NC(=S)Nc2ccc(-c3cc4ccccc4oc3=O)cc2)c(C)c1 | 48 | · | · | · | ·
CC(C)(C)c1ccc(C(=O)Nc2cnccn2)cc1 | 61* | -8 | · | · | 13
CCOc1nc(N2CCCCC2)nc(-n2cc(-c3ccccc3)nn2)n1 | 72* | · | -17 | · | ·
C[C@H](NC(=O)C[C@@H]1CC[C@@H]2[C@H](COC[C@H](O)CN2C(=O)Nc2cc(Cl)cc(Cl)c2)O1)c1ccccc1 | · | · | 20 | 0 | ·
SMILES | TWEAK-Fn14 inh | CaV13 FRET inh | LGR2 inh | XiGFP reactiv | TROY NFkB inh
CCN(CC(O)Cn1c2ccccc2c2ccccc21)S(=O)(=O)c1ccc(C)cc1 (configuration not stated) | 30 | -6 | · | · | 23
C[C@@H]1CCCCO[C@@H](CN(C)CC2CCCCC2)[C@H](C)CN([C@H](C)CO)C(=O)c2cc(NC(=O)Nc3cccc4ccccc34)ccc2O1 | · | · | 10 | -1 | ·
O=C(Nc1ccc(S(=O)(=O)N2CCCC2)cc1)c1ccc(CN2CCOCC2)cc1 | 22 | -4 | · | · | 22
C[C@@H]1CN([C@H](C)CO)C(=O)c2cc(NC(=O)Nc3ccc(C(F)(F)F)cc3)ccc2O[C@H]1CN(C)S(C)(=O)=O | · | · | 5 | 0 | ·
O=C(c1ccc(Cl)cc1)c1ccc(CN2C(=O)c3ccccc3C2=O)o1 | 3 | -4 | · | · | 1
Cc1ccc(-c2nnc(N3CCN(c4ccccn4)CC3)c3ccccc23)cc1 | 49 | · | · | · | 54*
O=C(Cc1ccccc1)N1C[C@@H]2[C@H](c3ccccc31)[C@H](CO)N2C(=O)C1CC1 | · | · | 13 | 0 | ·
COc1ccc(OCC(=O)NC2CC(C)(C)NC(C)(C)C2)cc1 | 65* | · | · | · | 63*
CCC(C)NC(=O)CC(NS(=O)(=O)c1ccc(Cl)cc1)c1ccco1 (configuration not stated) | 59* | -6 | · | · | 11
C=CCn1c2ccccc2c2nnc(SCCN3CCCCC3)nc21 | -15 | -2 | -5 | 0 | -13
COc1ccc(OC)c(S(=O)(=O)Nc2cc3c4c(c2)C(C)C(=O)N4CCC3)c1 (configuration not stated) | -8 | -6 | -19 | 0 | 57*
COc1ccc(S(=O)(=O)Nc2cccc(S(=O)(=O)N3CCCCCC3)c2)cc1 | 5 | -4 | 32 | 0 | 20
CC(=O)Nc1ccc(S(=O)(=O)N(C)c2ccccc2)cc1 | -1 | -8 | · | · | -3
C[N+](C)(CCOc1ccccc1)Cc1ccccc1 (tested in a mixture with another compound) | 19 | · | -6 | 0 | 71*
O=C(N/N=C\c1cn(-c2ccccc2)nc1-c1ccccc1)c1ccc(Br)o1 | 55* | -4 | · | · | 25
CCc1nnc(NC(=O)CSc2nnc3scc(-c4ccc(C)cc4)n23)s1 | -3 | -8 | · | · | 3
C[C@H](CO)N1C[C@H](C)[C@@H](CN(C)C(=O)c2ccccc2)OCCCC[C@H](C)Oc2ccc(NS(=O)(=O)c3ccc(F)cc3)cc2C1=O | · | · | -7 | -1 | ·
C[C@@H]1CN([C@@H](C)CO)S(=O)(=O)c2ccc(-c3ccncc3)cc2O[C@H]1CN(C)S(=O)(=O)c1ccccc1F | · | · | -5 | -1 | ·
COc1ccc(OCC(O)CNC(C)c2ccccc2)cc1 (configuration not stated) | 0 | -19 | -18 | 0 | -2
O=C(Nc1ccccc1Cl)c1ccc(C(=O)Nc2ccccc2Cl)cc1 | -3 | -6 | 2 | 0 | 62*
